Experimental data as given in ChEMBL document CHEMBL4513216, “Probing the Open Global Health Chemical Diversity Library for Multistage-Active Starting Points for Next-Generation Antimalarials” (ACS Infect Dis, 2020).

Experiment: Toxicity liver stage against HepG2, at 10uM
Type: cell-based
Parameters: test concentration 10 uM, cell line HepG2-A16-CD81EGFP
Conditions: human, HepG2-A16-CD81EGFP cells; read-out: INHIBITION
Summary of the method: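 Uninfected HepG2-A16-CD81EGFP cells, 3 × 10^3 per well, 1536-well, plated on prespotted compound at 10 μM final, parasite-free screening media added to match infected plates; puromycin 10 μM positive, DMSO 0.5% negative; run in parallel with 48 h PbLuc assay at 37 °C, 5% CO2; viability by CellTiter-Glo luminescence, normalized to controls.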

Row | Structure (SMILES) | cytotoxicity at 10 µM
1 | CC(=O)N1CC[C@H]2CC(=O)N(CCc3c[nH]cn3)CC[C@H]2C1 | -2.77%
2 | CCNC(=O)O[C@H]1COCCN(c2nc3ccccc3s2)C1 | -3.04%
3 | Cc1ccc(C)c(-n2ncc(C(=O)N(C)CCc3ccccn3)c2N)c1 | -1.57%
4 | Cc1nn(-c2ccc(C(=O)O)cc2)c2c1C(c1cccs1)SCC(=O)N2 (stereo not drawn) | -0.607%
5 | COc1ccccc1OCC(=O)NCC(C)(O)C1CC1 (stereo not drawn) | -0.419%
6 | CC(C)(C)C(O)CCNC(=O)c1ccc(F)cc1Cl (stereo not drawn) | 0.0701%
7 | Cn1nccc1-c1ccc2nc(C3CCNCC3)nn2c1 | 10.3%
8 | O=C(c1ccoc1)N1CCc2ncc(Cn3cccn3)n2CC1 | 6.9%
9 | Cc1cnc(C(=O)N2CCC3(CC2)CC(c2ccncc2)C(=O)N3)cn1 (stereo not drawn) | 9.14%
10 | CC(C)NC(=O)N1CCN(S(C)(=O)=O)CC2(CNC(=O)C2)C1 (stereo not drawn) | 8.71%
11 | Cc1csc([C@@H]2C[C@@H]3CCN(Cc4cnn(C)c4)C[C@H]3O2)n1 | -4.87%
12 | Cn1cc(CN2CCC3(CCCN(Cc4ccccn4)C3)CC2)cn1 | -6.54%
13 | CC(CN1CCOCC1)n1cncc1-c1cnn(Cc2ccccc2)c1 (stereo not drawn) | 6.33%
14 | O=C(c1cc[nH]n1)N1CCC(c2cc(Nc3ccccn3)n[nH]2)CC1 | -37.1%
15 | OCCN1CCCC(c2nccnc2Oc2ccccc2)C1 (stereo not drawn) | -25.5%
16 | Cc1nn(C)cc1C(=O)N1CCCC(n2nnc3cc(F)ccc32)C1 (stereo not drawn) | -11%
17 | Cc1ccc(=O)n(CC2(O)CCN(Cc3cnn(C)c3)CC2)n1 | 3.12%
18 | COc1cc(NCC(=O)NC(C)(C#N)C(C)C)cc(OC)c1OC (stereo not drawn) | -7.33%
19 | Cc1cc(N(C)C)nc(N(C)Cc2csc(C)n2)n1 | 7.06%
20 | CC(Cc1ccco1)NS(=O)(=O)N1CCCCC1 (stereo not drawn) | -0.867%
21 | Cc1nc(C)n(CC2CCCN2Cc2cn3ccccc3c2C#N)n1 (stereo not drawn) | 2.8%

Row | Structure (SMILES) | cytotoxicity at 10 µM
22 | N#Cc1ccc(Cn2cncn2)c(F)c1 | -1.49%
23 | NC1(c2nc(-c3cccs3)cc(=O)[nH]2)CCCCC1 | 6.03%
24 | N#CCCN(CC1CCOC1)S(=O)(=O)c1cccc(Cl)c1 (stereo not drawn) | 3.81%
25 | N#Cc1cc(F)ccc1NCC1CCS(=O)(=O)CC1 | 2.02%
26 | NCC1(CN2CCOCC2)CCCCC1 | 3.23%
27 | COC(=O)C1CCN(C(=O)Cn2nc(C)nc2-c2ccccc2)CC1 | -0.159%
28 | Cc1cnn(CCNCC(=O)N2CCN(c3ccccc3)CC2)c1 | -6.74%
29 | CCC(=O)NCc1ccccc1Cn1ccnc1 | -1.21%
30 | COc1c(CNCc2ccccc2CO)c(C)nn1C | 1.04%
31 | CC(C)c1nn(C)c(N(C)C)c1CNCc1cccnc1 | -4.6%
32 | Nc1nccnc1C(=O)N1CCN(Cc2cccc3ccccc23)CC1 | -108%
33 | CCOc1ccc(C(F)(F)F)cc1NC(=O)N1CCC(C(N)=O)CC1 | 0.425%
34 | N#CCCNC(=O)CN1CCC(c2cc3ccccc3[nH]2)CC1 | 0.91%
35 | CNC(=O)Cn1nnc(-c2cc3ccccc3o2)n1 | 5.65%
36 | Cn1cc(NC(=O)Cc2ccccc2Br)cc1C(N)=O | -1%
37 | O=C(c1c(O)cc(F)cc1F)N1CCc2cnccc21 | -4.18%
38 | Cn1c(SCC2OCCc3ccccc32)n[nH]c1=O (stereo not drawn) | -5.76%
39 | CCc1nc(NS(=O)(=O)c2ccc(F)cc2C)no1 | -10.9%
40 | Cc1nccc(CNC(=O)NCCOc2ccc(F)c(F)c2)n1 | -17%
41 | CC(NC1CCN(CCS(C)(=O)=O)CC1)c1ccc(Cl)cc1 (stereo not drawn) | -6.51%
42 | CCOC(=O)NC(CNC(=O)c1ccccn1)CC(C)C (stereo not drawn) | 10.2%

Row | Structure (SMILES) | cytotoxicity at 10 µM
43 | CN(Cc1nnc(C2CC2)n1C)C1CCN(Cc2ccccc2F)C1 (stereo not drawn) | -15.1%
44 | COCCn1c2c(ccc1=O)CCN(C(=O)NC1CC1)CC2 | 1.77%
45 | O=c1cc(CN2CCCC2)nc2n1CCCN(CC1CC1)C2 | -111%
46 | COCCCNc1nc(CNC(=O)C2CCC2)cc(-c2ccco2)n1 | -11%
47 | Cc1ccc(OCC(=O)N2CCN[C@H]3CS(=O)(=O)C[C@H]32)cn1 | -2.7%
48 | O=C(NCCc1cccs1)C1(N2CCCCC2)Cc2ccccc2C1 | -4.86%
49 | Cc1cc(C(F)(F)F)cc(=O)n1CCCn1cnnn1 | 1.16%
50 | CC(C)Cc1nc(CS(C)(=O)=O)n(-c2ccccn2)n1 | 1.66%
51 | CCc1c(C)nn(CCNC(=O)Cc2csc(C)n2)c1C | 0.129%
52 | CCc1cc(NC(C)(C)C)nc(N2CCOCC2)n1 | 0.393%
53 | Cn1ccc2c(-c3ccc(NC4CC4)nn3)ccnc21 | 10.4%
54 | Cc1ccc(CN2CCCC(c3nnc(CN4CCCC4)n3C)C2)s1 (stereo not drawn) | 0.9%
55 | Cc1cccc(-c2nc(CN3CCOCS3(=O)=O)c(C)o2)c1 | 2.01%
56 | CN(C)CC1(O)CCN(C(=O)c2ccc(-n3cnnc3)cc2Cl)C1 (stereo not drawn) | -5.06%
57 | CC(C)N1CC(C(=O)NCCc2csc(-c3ccncc3)n2)CC1=O (stereo not drawn) | -21%
58 | CCn1nc(CC(C)C)cc1C(=O)NCCn1cccc1 | -5.94%
59 | CCn1cc(CN2CCCn3nc(CNC(=O)C4CCC4)cc3C2)cn1 | -11.6%
60 | Cc1[nH]c(=O)c(C#N)cc1C(=O)N1C[C@@H](CN2CCCC2)C[C@H](CO)C1 | -8.08%
61 | COc1ccc(-c2cc(N)on2)cc1 | -12.8%
62 | COc1ccc(CCNC(=O)CN2CCCC2c2noc(C)n2)cc1 (stereo not drawn) | 0.772%
63 | Cc1ncc(C(=O)N2CCCC(n3nc(C)nc3C)C2)c(C(C)C)n1 (stereo not drawn) | -1.81%

Row | Structure (SMILES) | cytotoxicity at 10 µM
64 | CNC(=O)c1cc(C)n(-c2cccc(OC)c2)c1C | -18.1%
65 | Cc1nn(-c2ccccc2)cc1C(=O)N1CCCC(n2ccnc2)C1 (stereo not drawn) | -14.4%
66 | CN(C)CC1CN(Cc2coc(-c3ccccc3)n2)CCO1 (stereo not drawn) | -10.8%
67 | CCn1cnnc1CNC(=O)N1CCCC1 | -3.3%
68 | CCN1CCC(CNC(=O)C2(c3cccc(C)c3)CCCCC2)CC1 | -11.8%
69 | c1ccc(-c2noc(CNC3CCc4ncnn4C3)n2)nc1 (stereo not drawn) | -11.7%
70 | CC(C)OCC(=O)N1CCCN(Cc2ccc(C#N)cc2)CC1 | -7.41%
71 | O=C(NCCCN1CCCC1)c1n[nH]c(=O)c2ccccc12 | -6.62%
72 | Cn1cnc2c1CCN(CCCc1ccccc1)C2 | -1.13%
73 | C[C@@H](NCc1cccc(Cl)c1)c1onc(-c2ccc(F)cc2)c1C(=O)O | 0.258%
74 | CCN(CC)Cc1cc(=O)n2c(n1)CN(S(=O)(=O)C1CC1)CCC2 | 6.95%
75 | O=C(Cc1cccnc1)N1CCC2(CC1)CCN(C1CCOCC1)C2 | -8.16%
76 | Cn1cc(CN2CCC3(C2)CN(Cc2ccsc2)C3)cn1 | -11.2%
77 | Cn1cc(CN2C[C@@H]3CCCO[C@@H]3[C@H](N3CCCC3=O)C2)cn1 | 1.27%
78 | O=C(N[C@@H]1CN(c2ncccn2)C[C@@H]2CCCO[C@@H]21)c1ccnnc1 | 6.32%
79 | CCn1nnc2c1C(COCC(=O)N(C)C)CN(Cc1ccco1)C2 (stereo not drawn) | -4.96%
80 | CC(C)NC(=O)N1CCC2(CC1)NC(=O)CC2c1ccncc1 (stereo not drawn) | -2.94%
81 | O=C(N[C@@H]1CN(CC2CC2)[C@@H]2CCCO[C@@H]21)c1cscn1 | -109%
82 | CN(CCO)Cc1nnc(C2CCN(CC3[C@H]4CNC[C@@H]34)CC2)n1C (stereo partly drawn) | -0.517%
83 | O=C(c1ccncc1)N1C[C@H]2CC[C@@H](C1)N(C(=O)C1CCCC1)C2 | 6.77%
